MC4R antagonist: human MC4R antagonism in cAMP assay; inhibition, % at 6.5 µM; P32245; AID 540295; MC4R-expressing cells, MTII-stimulated cAMP, LANCE TR-FRET; 360,000 tested, 0.48% active;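 active = inhibition above its plate's cutoff, the mean of tested wells on that plate plus 3 SD, cut at about 29% in these data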
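Material – human MC4R-expressing U2OS cells · Repeats – no replicates · Detection – TR-FRET with Eu-cAMP and labeled anti-cAMP, 671 nm · Times – compound 30 min, challenge 1 h, detection 1 h · Compound – single nominal compound dose of 6.5 µM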
GAA850 FXN act: frataxin GAA850 promoter activation; HEK293 lucGAA850 FXN promoter luciferase reporter, 24 h; percent of 10 µM SAHA response; activation, % at 6 µM; 360,000 tested, 0.56% active;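 active = activation above the average of all compounds screened plus 3 SD, cutoff fixed separately per campaign, cut at about 7.5% in these data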
m5-HT2A agonist: activates the mouse 5-HT2A serotonin receptor; P35363; CHO-K1 mHTR2A beta-arrestin complementation, luminescence; percent of 30 µM serotonin response; activation, % at 7.6 µM; 360,000 tested, 0.66% active; AID 624169;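 active = activation above a run cutoff, the mean activation of all tested compounds plus 3 SD, cut at about 14% in these data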
AHR act: activates the human aryl hydrocarbon receptor; AHR-responsive luciferase reporter cells, luminescence; activation, % at 5 µM; 320,000 tested, 2.5% active; in the data active = activation above about 47%
Target sequence (P35869 whole entry, looked up): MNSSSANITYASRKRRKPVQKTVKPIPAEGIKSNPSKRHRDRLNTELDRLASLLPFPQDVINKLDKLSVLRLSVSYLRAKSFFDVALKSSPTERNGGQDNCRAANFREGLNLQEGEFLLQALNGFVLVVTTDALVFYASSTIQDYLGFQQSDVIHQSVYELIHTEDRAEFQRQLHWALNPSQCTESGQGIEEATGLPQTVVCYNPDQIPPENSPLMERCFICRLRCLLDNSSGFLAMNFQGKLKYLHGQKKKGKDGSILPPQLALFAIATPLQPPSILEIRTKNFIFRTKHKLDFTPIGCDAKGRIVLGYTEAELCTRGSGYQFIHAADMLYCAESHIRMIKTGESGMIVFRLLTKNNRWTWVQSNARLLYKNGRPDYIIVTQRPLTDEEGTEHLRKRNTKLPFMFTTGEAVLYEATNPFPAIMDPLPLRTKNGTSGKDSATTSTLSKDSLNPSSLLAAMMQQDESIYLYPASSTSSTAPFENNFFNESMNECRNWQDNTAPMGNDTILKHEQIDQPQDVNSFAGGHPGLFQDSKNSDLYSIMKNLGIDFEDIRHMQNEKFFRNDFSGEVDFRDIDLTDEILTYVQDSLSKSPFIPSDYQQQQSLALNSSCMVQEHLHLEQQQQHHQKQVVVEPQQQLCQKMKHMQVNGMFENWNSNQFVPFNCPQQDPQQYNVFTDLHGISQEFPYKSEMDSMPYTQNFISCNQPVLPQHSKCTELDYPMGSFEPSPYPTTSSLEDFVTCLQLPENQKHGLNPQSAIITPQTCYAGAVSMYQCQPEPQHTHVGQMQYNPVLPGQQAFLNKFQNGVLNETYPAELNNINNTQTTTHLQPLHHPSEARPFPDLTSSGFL
MC4R ag barr: activates human MC4R beta-arrestin recruitment. P32245. U2OS MC4R beta-arrestin complementation, luminescence; percent of melanotan II response, DMSO zero. activation, % at 8.9 µM. 360,000 tested, 0.98% active;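 active = activation above a per-plate cutoff, the mean activation of sample wells on that plate plus 3 SD, cut at about 8% in these data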
Large screens that a line does not name were inactive. An excerpt weighted towards active compounds, which were near 4.7% of everything screened.

CN(C)c1nc(N)nc(/C(C#N)=C/C2CC3C=CC2C3)n1 (centres undefined)	AHR act 47
COc1cccc(C(=O)O/N=C(\N)c2ccc([N+](=O)[O-])cc2)c1OC	MC4R ag barr 8.6
O=C(NCCN1CCN(c2ccccc2)CC1)Nc1ccc(Cl)cc1	MC4R ag barr 9.2
CCOc1ccc(OCCC(=O)OCC(=O)N2CCN(S(=O)(=O)c3ccc(Cl)cc3)CC2)cc1	GAA850 FXN act 9.7
CCCCN1CCc2c1nc1ccc(Br)cc1c2N	AHR act 76
CCN(CC)S(=O)(=O)c1ccc(-c2nnc(SCc3nnc(-c4ccccc4)o3)o2)cc1	MC4R ag barr 8.4
CCOc1ccc2nc(NC(=O)Cc3cccs3)sc2c1	none
Cn1nc(C(=O)Nc2ccccc2Cl)cc1C(=O)Nc1ccccc1Cl	MC4R ag barr 9.3
CN(C)S(=O)(=O)c1cc(NC(=O)[C@H](Cc2ccccc2)N2C(=O)c3ccccc3C2=O)ccc1Cl	AHR act 71
C=CCOc1c(Br)cc(/C=N/n2c(CC)n[nH]c2=S)cc1Br	AHR act 67.9
O=C(N=Nc1c(O)[nH]c2ccc(F)cc12)c1ccc(NS(=O)(=O)c2cccs2)cc1	none
Cc1ccc(SCC(=O)N2CCN(S(=O)(=O)c3cccs3)CC2)cc1	none
O=c1[nH]c(O)c(/C=C2\C=Nc3ccccc32)[nH]1	none (no result: AHR act)
O=C(Nc1cccc(C(=O)N2CCCCC2)c1)C1CCCCC1	none (no result: AHR act)
S=C(NN=C(c1ccccc1)c1ccccn1)N(Cc1ccccn1)Cc1ccccn1	none (no result: AHR act)
CCOC(=O)C1=C(COC(=O)c2cc(S(=O)(=O)N3CCOCC3)ccc2F)NC(=O)NC1C (centres undefined)	none (no result: AHR act)
CSc1ncccc1C(=O)Nc1nnc(C2CC2)s1	AHR act 60.7
COc1cc(NC(=O)CCc2c(C)noc2C)c(Cl)cc1C(=O)O	none
Cc1ccc(-c2nc3sc4c(N)ncnc4c3c3c2CCCC3)cc1	MC4R ag barr 8.4
O=C1C=CC(=O)N1c1ccc2c(c1)Cc1cc(F)ccc1-2	MC4R antagonist 32.0 (no result: AHR act)
COc1ccc(NC(=S)N2CCC3CC2c2cc(-c4ccc5c(c4)OCO5)ccc23)c(OC)c1 (centres undefined)	none (no result: MC4R antagonist, GAA850 FXN act, AHR act, MC4R ag barr)
COc1ccc(C2=Nc3ccccc3N(C(=O)c3ccc4ncccc4c3)C2C(=O)NC2CCCC2)cc1 (centres undefined)	none (no result: MC4R antagonist, GAA850 FXN act, AHR act, MC4R ag barr)
COc1ccccc1CNc1nc(=S)[nH]c2cc(OC)c(OC)cc12	none
COc1ccc(NC(=O)C23CC4CC(C2)CC(n2cnc(Br)n2)(C4)C3)cc1Cl	AHR act 51
CCn1c(O)c(/C=C2\C=Nc3ccccc32)sc1=O	AHR act 75.6
CN(C)c1c([N+](=O)[O-])cc(N2C(=O)C=CC2=O)cc1[N+](=O)[O-]	none (no result: AHR act)
COC(=O)c1sccc1NC(=O)/C=C/c1ccc(Cl)cc1	AHR act 54
CCCc1cc(=O)n2[nH]c(-c3ccc(C)cc3)cc2n1	AHR act 69
C[C@@H]1CN([C@H](C)CO)C(=O)CCCn2nncc2CO[C@H]1CN(C)C(=O)c1ccccc1	none (no result: AHR act)
C=CCC(NC(=O)N(C)C)(C(=O)OC)C(C)O (centres undefined)	none (no result: MC4R antagonist, GAA850 FXN act, AHR act, MC4R ag barr)
O=C([O-])c1ccccc1-[n+]1c(-c2ccccc2)cc(-c2ccccc2)cc1-c1ccccc1	none
Cc1c(C(=O)NC2CCOC2)oc2c(F)cccc12 (centres undefined)	AHR act 79
CCCCNC(=O)c1[nH]c(=O)cnc1-c1ccccc1	none (no result: MC4R antagonist, GAA850 FXN act, AHR act, MC4R ag barr)
CCOc1ccccc1NC1=NC2CS(=O)(=O)CC2S1 (centres undefined)	none
Cc1ccc([N+](=O)[O-])c(OCc2ncc(Cl)n2C)c1	AHR act 55.5
CC1(C(=O)NS(=O)(=O)c2ccc(C#N)cc2)CCN1C(=O)C1(c2ccc(Cl)cc2)CC1 (centres undefined)	none (no result: AHR act)
O=C(c1cc2c(s1)CCCC2)N1CCN(CCO)CC1	none
O=C(CSc1nnc2ccc(-c3ccc(F)cc3)nn12)N1CCCC1	MC4R antagonist 33
CC1(c2ccccc2)NC(=O)N(CC(=O)Nc2ccc(N3CCOCC3)cc2)C1=O (centres undefined)	none
Cc1cc(C)cc(NC(=O)Nc2ccc3ccccc3n2)c1	AHR act 56
O=c1c2c(nc3c(-c4ccc(Cl)cc4)c[nH]n13)CCCC2	AHR act 66.7
O=C(NCCNc1ccc([N+](=O)[O-])cc1C(F)(F)F)c1ccccc1F	AHR act 59
CCOC(=O)c1c(NC(=O)COC(=O)Cc2n[nH]c(=O)c3ccccc23)sc(C(=O)NC)c1C	none
COc1ccc(/C=N\n2nnc3ccccc32)cc1	MC4R ag barr 9.0
CCNC(=O)C1CCCN(C(=O)c2cnc3ccccc3n2)CC1 (centres undefined)	none (no result: AHR act)
O=C(CCc1ccccc1)N=C1SC2CS(=O)(=O)CC2N1Cc1ccccc1 (centres undefined)	MC4R ag barr 8.9
CCCCn1nnnc1C(c1ccccc1)N1CCN(c2ccc(F)cc2)CC1 (centres undefined)	none (no result: MC4R antagonist, GAA850 FXN act, AHR act, MC4R ag barr)
O=C(O)CCCNc1c(C(=O)Nc2ccc(Cl)cc2)cc([N+](=O)[O-])cc1[N+](=O)[O-]	AHR act 56
CN(CC(=O)Nc1ccc(Cl)cc1)C(=O)CNC(=O)c1cccs1	none
O=C(O)Cc1sc(Nc2cccc3ccccc23)nc1-c1ccc(Cl)cc1	AHR act 56.3
COc1ccc2oc(C(=O)Nc3ccccn3)c(C)c2c1	AHR act 71.8
S=C(Nc1ccccn1)Nc1ccccc1Cl	AHR act 67.7
C=CCn1nc(C(=O)N2CCOCC2)cc1-c1sc(NC(=O)c2ccccc2)nc1C	none (no result: AHR act)
COc1ccc(OC)c(S(=O)(=O)Oc2ccc(N)c3ccccc23)c1	AHR act 61
O=C(COc1ccccc1-c1ccccc1)c1ccccc1	none
c1ccc(-c2nnc(-c3ccccc3)o2)cc1	AHR act 59
O=C(CCOc1ccccc1)Nc1ccc(Br)cc1	none
O=C(NCCCn1ccnc1)c1ccc(Cl)c(Cl)c1	AHR act 51
O=C(Nc1ccncc1)c1cc(-c2ccccc2)nc2ccccc12	MC4R ag barr 9.3 (no result: AHR act)
COc1ccc(/C=N/NC(=O)c2ccoc2C)cc1CN1CCN(c2ccc(F)cc2)CC1	AHR act 73
CC(=O)Nc1ccc(N=C(C2=C(O)c3ccccc3C2=O)c2ccccc2)cc1	AHR act 64
COc1ccc(C(=O)OCC(=O)c2ccc3c(c2)NC(=O)CO3)cc1OC	none
COc1nc(-c2ccncc2)nc2ccccc12	AHR act 75
Cc1ccc(N2CC(O)CSC2=Nc2ccccc2)cc1 (centres undefined)	none (no result: AHR act)
Fc1ccc(C2=Nn3c(nnc3-c3n[nH]c4c3CCC4)SC2)cc1	AHR act 54
Cc1cc(C)nc(NC(=O)c2ccc(OC(C)C)cc2)n1	AHR act 49.0
Cc1ccc(C)c(Nc2nc(-c3ccncc3)nc3ccccc23)c1	AHR act 68
CCOC(=O)N1CCC(N2CC34C=CC(O3)C(C(=O)Nc3ccc(C)cc3)C4C2=O)CC1 (centres undefined)	AHR act 77.2
COc1ccccc1Cc1c(C2CCCCC2)nc2cc(C)c(Br)c(C)n12	none (no result: MC4R antagonist, GAA850 FXN act, AHR act, MC4R ag barr)
COc1ccc(-c2sc3ccc(OC)cc3c2C#Cc2cncn2C)cc1	AHR act 75
